Reference: publication PMC4617824 (Cancer research, 2014)
One block for each molecule: values may come before it.

How the values were obtained:
[1] = tested on: phosphorylated levels of GST-Cables1 (endogenous Akt); assay type: cell-based; settings: for block of IGF-1-induced enhancement of GST-Cables1 phosphorylation: 10 μM inhibitor 1 h, then 100 ng/ml IGF 15 min, serum-starved cells
[2] = tested on: Akt phosphorylation at T473 (Akt pT473); assay: A549 xenograft tumors: Akt phosphorylation; assay type: in vivo, lung cancer A549 xenograft mouse model; settings: compared with vehicle, Figure S1
[3] = tested on: phosphorylation of Cables1 at T44 and T150; assay: A549 xenograft tumors: Cables1 phosphorylation; assay type: in vivo, lung cancer A549 xenograft mouse model; settings: Figure S1
14-3-3ν = 14-3-3ν (UniProt Q04917); assay: TR-FRET titration; settings: reference: unphosphorylated T44 peptide; sites T44
Sequence of UniProt Q04917 (Q04917 whole entry, looked up): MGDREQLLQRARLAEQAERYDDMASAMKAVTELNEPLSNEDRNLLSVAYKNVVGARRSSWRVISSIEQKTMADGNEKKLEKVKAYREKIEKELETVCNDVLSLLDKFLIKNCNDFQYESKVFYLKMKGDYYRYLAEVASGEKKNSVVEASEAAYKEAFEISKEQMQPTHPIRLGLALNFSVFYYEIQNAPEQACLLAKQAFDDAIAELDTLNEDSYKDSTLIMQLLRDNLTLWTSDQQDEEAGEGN

[4] = tested on: Cables1 binding to 14-3-3 (GST-Cables1 / His-14-3-3γ); settings: COS7 lysates expressing GST-Cables1 and His-14-3-3γ, 0.5 h, room temperature
How it was run: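 COS7 cells co-expressing His-14-3-3γ and GST-Cables1 were lysed. Lysates were incubated 0.5 h at room temperature with calf intestinal phosphatase, with phosphatase inhibitors (5 mM Na4P2O7, 5 mM NaF, 5 mM Na3VO4), or untreated. His-14-3-3γ complexes were captured on nickel-charged resin (2 h, 4°C), washed, and eluted by boiling in SDS sample buffer. GST-Cables1 was detected by Western blot.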

Molecule: O.O=C(O)C(F)(F)F.O=c1[nH]c2ccccc2n1C1CCN(Cc2ccc(-c3nc4cc5[nH]cnc5cc4nc3-c3ccccc3)cc2)CC1 [AKT1/2 inhibitor]
block of IGF-1-induced enhancement of GST-Cables1 phosphorylation [1]: totally blocked

Molecule: CC(C)n1nc(-c2ccc3oc(N)nc3c2)c2c(N)ncnc21 [INK128]
Akt pT473 level in tumors [2]: reduced | phosphorylation of Cables1 at T44 in tumors ([3]; pT44, compared with vehicle): decreased | phosphorylation of Cables1 at T150 in tumors ([3]; pT150, compared with vehicle): decreased

Molecule: O=c1cc(N2CCOCC2)oc2c(-c3ccccc3)cccc12 [LY294002]
block of IGF-1-induced enhancement of GST-Cables1 phosphorylation [1]: totally blocked

binding against the reference (14-3-3ν): stronger
Molecule: Cables1 (from UniProt Q8TDN4-2) pT44 peptide

Molecule: IGF-1: IGF-1, Sigma-Aldrich
phosphorylated levels of GST-Cables1 ([1]; 100 ng/ml IGF, 15 min, cells serum-starved 24 h, GST pull-down, Western blot): markedly enhanced

Cables1 binding to 14-3-3 after CIP treatment [4]: reduced
B1: CIP: calf intestinal phosphatase (protein, UniProt P19111 20-506, looked up)
Intestinal-type alkaline …: LVPVEEEDPAFWNRQAAQALDVAKKLQPIQTAAKNVILFLGDGMGVPTVTATRILKGQMNGKLGPETPLAMDQFPYVALSKTYNVDRQVPDSAGTATAYLCGVKGNYRTIGVSAAARYNQCKTTRGNEVTSVMNRAKKAGKSVGVVTTTRVQHASPAGAYAHTVNRNWYSDADLPADAQMNGCQDIAAQLVNNMDIDVILGGGRKYMFPVGTPDPEYPDDASVNGVRKRKQNLVQAWQAKHQGAQYVWNRTALLQAADDSSVTHLMGLFEPADMKYNVQQDHTKDPTLQEMTEVALRVVSRNPRGFYLFVEGGRIDHGHHDDKAYMALTEAGMFDNAIAKANELTSELDTLILVTADHSHVFSFGGYTLRGTSIFGLAPSKALDSKSYTSILYGNGPGYALGGGSRPDVNDSTSEDPSYQQQAAVPQASETHGGEDVAVFARGPQAHLVHGVEEETFVAHIMAFAGCVEPYTDCNLPAPTTATSIPD
